DAGLB inh: diacylglycerol lipase beta (human) inhibition. inhibition, % at 5.17 µM. HEK293T DAGLB membrane lysate, EnzChek fluorogenic substrate. actives 0.059% (n = 340,000). AID 504411; in the data active means inhibition above about 34%
MT1-MMP act inh: blocks activation of human MT1-MMP; HT1080 RFP-PRO-GFP cells, GFP/RFP ratio fluorescence, overnight; percent of plate control window, DMSO zero; GFP/RFP ratio change, % at 20 µM; actives 0.061% (n = 360,000);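 active means GFP/RFP ratio change of at least 30% with cell ATP level not reduced by more than half and red fluorescence within 50% of control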
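Assay system: HT1080 cells carrying an RFP-PRO-GFP reporter | Dosing: Single dose of 20 µM compound, 1% DMSO final | Incubation: Cells overnight before dosing, compound overnight, 37 °C, 5% CO2 | Evaluation: GFP/RFP fluorescence ratio | Control set: DMSO and RFP-L50D-GFP cell wells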
TMEM16A act: activators or potentiators of mouse TMEM16A chloride channel; Q8BHY3; HEK293 TMEM16A/YFP-H148Q/I152L, iodide quench fluorescence; active compounds read low; B-score at 10 µM; actives 0.3% (n = 340,000); AID 623877;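 active means fluorescence-ratio B-score plate-corrected deviation score at least 3 library SD below zero, with starting fluorescence score within 5 deviations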;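 further: channel opened by trigger with iodide after compound preincubation; score built on the fluorescence ratio of max minus min over baseline; more negative score means more quench and so TMEM16A activation or potentiation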
TMEM16A inh: inhibitors of mouse TMEM16A calcium-activated chloride channel; Q8BHY3; HEK293 TMEM16A/YFP iodide influx fluorescence, ionomycin; normalized B-score (activity score, 25-100; higher = stronger inhibition) at 10 µM; actives 1.2% (n = 310,000); AID 588511;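 active means ratio plate-corrected score three or more library SD toward inhibition, starting fluorescence score within five deviations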;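 further: score derived from kinetic fluorescence span divided by baseline fluorescence per well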
Large screens that a line does not name were inactive. A selection: hits, their analogues and other compounds. The true share with any hit is near 1.3%.

COc1ccc(OCC(=O)N2CCCC(Nc3ccc(C)c(C)c3)C2)cc1 (stereo not given)	none (no result: TMEM16A act, TMEM16A inh)
c1ccc(-n2nnc3c(N4CCOCC4)ncnc32)cc1	none
Cc1cc(C(=O)COc2ccccc2Cl)c(C)n1-c1ccc2c(c1)OCO2	none
Cc1cc(C)n(CCc2nc(-c3ccc(C(C)(C)C)cc3)cs2)n1	TMEM16A inh 25
CCOC(=O)CC(NS(=O)(=O)c1ccc(NC(C)=O)cc1)c1ccc(OCC)cc1 (stereo not given)	TMEM16A inh 25
C=CCN1C(=O)S/C(=C/c2ccc(Sc3nc4ccccc4[nH]3)o2)C1=O	TMEM16A inh 100
CCOc1cc(O)c(-c2[nH]ncc2-c2nc(C)cs2)cc1CC	TMEM16A inh 25
COc1ccc(OC)c2c1sc(=NC(=O)c1cccc(N3C(=O)CCC3=O)c1)n2C	none
Cc1ccc([C@H]2C(C#N)=C(N)Oc3cc(C)oc(=O)c32)o1	TMEM16A act -4.6
CN(C)S(=O)(=O)c1cccc(COc2cccnc2[N+](=O)[O-])c1	none
Cc1ccc2c(C)c(C(=O)Nc3c(C)n(C)n(-c4ccccc4)c3=O)oc2c1	TMEM16A act -19
COc1ccccc1NS(=O)(=O)c1cc(-c2cc(C)no2)ccc1OC	TMEM16A inh 100
C=C(c1ccc2nc(NC(=O)OC)[nH]c2c1)c1cccs1	none (no result: TMEM16A inh)
CN(C(=O)c1cccc(COc2ccc(Cl)cc2Cl)c1)c1ccccc1	TMEM16A inh 25
COc1cccc(NC(=O)c2cccc(N3C(=O)C4C5C=CC(C5)C4C3=O)c2)c1 (stereo not given)	TMEM16A inh 25
CC1=CC(=O)C(C(C)C)=C/C1=N/OS(=O)(=O)c1ccccc1	TMEM16A act -6.5, TMEM16A inh 100
CN1CCCCC1(C)C(=O)NCc1ccc(C(C)(C)C)cc1 (stereo not given)	none (no result: DAGLB inh, TMEM16A act, TMEM16A inh)
N#Cc1c(N)sc2c1CCN(CCc1ccccc1)C2	TMEM16A inh 25
CCCOc1ccccc1OCC(=O)Nc1cccc(S(=O)(=O)NC2=NCCC2)c1	none (no result: TMEM16A inh)
COc1ccc(CNC(=O)C2CC(c3ccc(OC)cc3)=NO2)cc1 (stereo not given)	TMEM16A inh 100
Nn1cc(-c2ccccc2)nc1SCC(=O)NCC1CCCO1 (stereo not given)	TMEM16A act -20
Cc1oc(-c2cccs2)cc1C(=O)N1CCCC(C)(C(=O)O)C1 (stereo not given)	none (no result: DAGLB inh, TMEM16A act, TMEM16A inh)
COc1ccc(CCN2CC(C(=O)OCC(=O)c3c(N)n(CC(C)C)c(=O)n(C)c3=O)CC2=O)cc1OC (stereo not given)	none (no result: TMEM16A act, TMEM16A inh)
Cc1cc(/C=N/n2cnnc2)c(C)n1-c1ccc(OCc2ccc(Cl)cc2Cl)cc1	TMEM16A inh 100
O=C(COc1ccc2ccccc2c1)Nc1cccc(C(=O)Nc2ccccc2C(=O)O)c1	none
Cc1ccc(C(=O)N2CCN=C2SCc2ccc([N+](=O)[O-])cc2)cc1	TMEM16A act -5.8
CCn1cc(/C=C(\NC(=O)c2ccc(C)cc2)C(=O)NCCCN2CCOCC2)c2ccccc21	none (no result: TMEM16A inh)
O=C(CSc1nnc(-c2ccccc2)n1C1CCCCC1)Nc1ccc(S(=O)(=O)Nc2ccccn2)cc1	TMEM16A act -12
CC(C)CC(=O)NC(NC(=S)Nc1sc2c(c1C#N)CCCC2)C(Cl)(Cl)Cl (stereo not given)	TMEM16A inh 100
CC(C)(C)c1ccc(C(=O)NCCC(=O)N2CCN(c3ncccn3)CC2)cc1	TMEM16A inh 100
O=C(Nc1ccc(S(=O)(=O)N2CCCCC2)cc1)c1ccc(CN2CCOCC2)cc1	TMEM16A inh 100
CCCCC(=O)OCC(=O)N1N=C(c2c[nH]c3ccccc23)C(O)C1c1ccc(OC)cc1 (stereo not given)	TMEM16A inh 25
Cc1sc2nc(SCC(=O)NCCO)n(C)c(=O)c2c1C	none
COc1ccc(CNC(=O)c2csc(Cc3ccc(OC)cc3)n2)cc1	none
CC(C)CSC1=NSC2=NC(=O)/C(=C\c3coc4ccccc4c3=O)C(=N)N12	none
Cc1ccc(CSCCNC(=O)c2ccc(Cl)c(S(=O)(=O)N3CCOCC3)c2)cc1	TMEM16A inh 25
CN(C)S(=O)(=O)c1cccc(COc2ncnc3c(Cl)cc(Cl)cc23)c1	TMEM16A act -9.5
Cn1cc([C@]2(O)C(=O)Nc3ccc(OC(F)(F)F)cc32)c2ccccc21	none (no result: DAGLB inh, TMEM16A act, TMEM16A inh)
COc1cc(C(=S)N2CCOCC2)ccc1OC(=O)c1cccc(C)c1	TMEM16A inh 25
O=S(=O)(Nc1ncnc2sc3c(c12)CCC3)c1ccc2ccccc2c1	TMEM16A inh 100
CCc1ccc(-c2cc(C)no2)cc1S(=O)(=O)N1CCC(C)CC1	TMEM16A inh 25
C[C@@H]1CN([C@H](C)CO)C(=O)CCCn2cc(nn2)CO[C@H]1CN(C)C(=O)c1ccccc1	none (no result: DAGLB inh, TMEM16A act, TMEM16A inh)
Cc1cc(/C=N/n2cnnc2)c(C)n1-c1ccc(Cl)cc1	none
Cc1ccc(C2CC(=O)C=C(O)C2)cc1 (stereo not given)	TMEM16A inh 100
COc1cc(/C=C2/SC(=S)N(CC(=O)O)C2=O)ccc1OC(=O)c1ccco1	TMEM16A act -5.3
COc1ccc(CN(CC2CCC(C(=O)O)CC2)C(=S)Nc2ccc(C)c(Cl)c2)cc1 (stereo not given)	none
CC(C)(C)CC(=O)Nc1nnc(C(F)(F)F)s1	none
O=C(NCCCCCCCN1CCCCCCC1)C(C1CCCCC1)C1CCCCC1	none (no result: TMEM16A inh)
Cc1ccc(C(=O)CN(C(=O)c2ccc(Cl)c(Cl)c2)N2C(=O)C3CCCCC3C2=O)cc1 (stereo not given)	none
Cc1cc(F)ccc1S(=O)(=O)Nc1ncnc2sc3c(c12)CCC3	none
COc1ccc(/C=C(/C(=O)c2cccs2)N2C=CC=CC2=C(C#N)C#N)cc1	TMEM16A act -5 (no result: TMEM16A inh)
CCCS(=O)(=O)NC(=O)C1(C)CCCN(C(=O)c2ccccc2OC(F)(F)F)C1 (stereo not given)	none (no result: DAGLB inh, TMEM16A act, TMEM16A inh)
CCN(Cc1ccccc1)c1ccc(/C=N/NS(=O)(=O)c2ccc(C)c([N+](=O)[O-])c2)cc1	none
O=C(NNC(=O)c1cc(-c2ccccc2)nc2ccccc12)Nc1cccc(Cl)c1	TMEM16A inh 100
CC1CCCC(NC(=O)C2COc3ccccc3O2)C1C (stereo not given)	none (no result: TMEM16A inh)
O=[N+]([O-])c1ccccc1S(=O)(=O)N/C(=N/S(=O)(=O)c1ccccc1)c1ccccc1	none (no result: TMEM16A inh)
COc1ccc(CN2CCC(=O)N([C@H](CO)c3ccccc3)CC2)cc1	TMEM16A act -11
COc1cc(CN(C)C)cc(C=O)c1O	none
Cc1ccc(OCC(=O)NNC(=O)C2CCN(c3ncnc4sc(C)c(C)c34)CC2)cc1	none
COc1ccc(NC(=O)c2cccc(N3C(=O)C4C5C=CC(C5)C4C3=O)c2)cc1 (stereo not given)	none
CCCCCC(=O)Nc1ccc(N2CCN(C(=O)CCC)CC2)cc1	TMEM16A inh 100
